Screens (PubChem BioAssay)
Rows were chosen to be rich in hits. Some 1.2% of all compounds tested hit in one or more screens of this group.
p-CIP stab down: p/CIP protein destabilization | Q05BA5 | F442A p/CIP-EGFP cells, EGFP fluorescence, 16 h | decrease of EGFP signal, % at 10 µM | 290,000 tested, 0.01% active | AID 1984;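 active = EGFP signal decrease of at least 30% at 10 µM or well 3 SD below plate mean, unless failing retest; inactive = the rest, including hits failing retest or dose response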
procasp3 activ: activates human procaspase-3. P42574. recombinant procaspase-3 D3A, Ac-DEVD-pNA absorbance 405 nm. activation, % at 8.5 µM. 330,000 tested, 0.11% active. AID 463141;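 active = activation above the mean of all tested compounds plus 3 SD, cut at about 21% in these data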;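 note: 0% = DMSO alone and 100% = DMSO wells spiked with extra 5 µM PC-3 D3A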
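Compound: 8.5 µM single point, 0.8% DMSO / Material: Autoprocessing-dead procaspase-3 D3A mutant enzyme / Timing: 1 h preincubation plus 2 h reaction at 25 °C / Medium: Zinc-free HEPES/NaCl buffer with 0.01% Triton X-100 at pH 7.4 / Technique: 405 nm absorbance of p-nitroaniline, reads at 0 and 120 min / Repeats: one well per compound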
Rce1 inh: inhibitors of yeast Ras-converting enzyme. Q03530. yeast membranes, quenched prenylated peptide cleavage fluorescence. calls only. 290,000 tested, 0.27% active. AID 2563;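 active = fall in fluorescence gain of 50% or more versus controls, with final raw signal at or below 3038400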;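 note: plate controls were neutral control wells for no effect and wells lacking membranes for full effect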
Target sequence (Q03530 whole entry, looked up): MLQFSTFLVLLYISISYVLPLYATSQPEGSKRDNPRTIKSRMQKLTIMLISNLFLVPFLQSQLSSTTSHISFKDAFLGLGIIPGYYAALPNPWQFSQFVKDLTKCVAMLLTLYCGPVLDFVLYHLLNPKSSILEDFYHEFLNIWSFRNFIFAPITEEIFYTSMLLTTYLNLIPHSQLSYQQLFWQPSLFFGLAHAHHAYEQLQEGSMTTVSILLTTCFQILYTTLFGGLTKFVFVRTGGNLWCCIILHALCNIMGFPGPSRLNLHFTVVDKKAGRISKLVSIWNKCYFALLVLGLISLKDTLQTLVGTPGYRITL
Hep lipid drop: hepatic lipid droplet formation modulation | AML12 mouse hepatocytes, oleate lipid droplets, BODIPY imaging | inhibition, % at 6.5 µM | 240,000 tested, 0.4% active;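 active = lipid droplet intensity inhibited by at least 50%, with more than 500 cells counted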
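Material: mouse AML12 hepatocyte cell line, fixed after treatment; Timing: compound with oleate, overnight; Technique: high-content imaging of BODIPY-stained droplets and DAPI nuclei; Probe or stimulus: oleate, 100 µM final; Dosing: compound at 6.5 µM only.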
procasp7 counter: activates human procaspase-7, counter-screen for procaspase-3 activators | P55210 | recombinant procaspase-7, Ac-DEVD-pNA absorbance 405 nm; D23A/D198A/D206A triple mutant, cannot self-cleave; scale: DMSO 0, 5 µM enzyme 100 | 330,000 tested, 0.093% active | activation, % at 8.5 µM;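 active = percent activation above the screen-wide mean plus 3 SD, cut at about 25% in these data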
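Test system: Procaspase-7 triple mutant (PC-7 D3A). Also added: Ac-DEVD-pNA substrate, 400 µM as added. Schedule: 1 h enzyme–compound preincubation and 2 h substrate reaction, both 25 °C. Signal: p-Nitroaniline absorbance at 405 nm, read at 0 and 120 min. Control set: low DMSO alone, high DMSO plus 5 µM PC-7.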
FXN GAA850 act: frataxin GAA850 promoter activation; activation, % at 6 µM; HEK293 lucGAA850 FXN promoter luciferase reporter, 24 h; percent of 10 µM SAHA response; AID 540364; 360,000 tested, 0.56% active;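 active = activation above the average of all compounds screened plus 3 SD, cutoff fixed separately per campaign, cut at about 7.5% in these data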;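 note: 0% = DMSO wells and 100% = 10 µM SAHA wells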
GAA30 FXN cntr: activates GAA30 frataxin promoter, counter-screen for GAA850 activators; shares compounds with FXN GAA850 act; HEK293 lucGAA30 FXN promoter luciferase, 24 h; DMSO = 0%, 5 µM ipriflavone = 100%; activation, % at 6 µM; 1,900 tested, 66% active;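 active = mean activation above the mean of solvent-only control wells plus 3 SD, cut at about 22% in these data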;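 note: counterscreen of GAA850 promoter hits where activity marks nonselective or luminescence artifacts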
FXN GAA850 conf: GAA850 FXN promoter activation confirmation. HEK293 lucGAA850 FXN promoter luciferase reporter, 24 h; 100% = activation by SAHA. 1,900 tested, 86% active. shares compounds with FXN GAA850 act. AID 588351. activation, % at 6 µM;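 active = mean activation above a set limit taken from the primary screen, cut at about 8% in these data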;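 note: 0% = DMSO wells and 100% = 10 µM SAHA wells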
* = called active by the depositor; i = inactive; . = no result given.

SMILES | p-CIP stab down | procasp3 activ | Rce1 inh | Hep lipid drop | procasp7 counter | FXN GAA850 act | GAA30 FXN cntr | FXN GAA850 conf
CCOC(=O)c1c(C2COc3ccccc3O2)csc1N (centres undefined) | -3 | 4 | i | . | -3 | 3 | . | .
CCOC(=O)c1csc(-c2ccc(OC)c(OC)c2)n1 | -2 | 2 | . | -2 | 9 | 7 | . | .
COc1ccc(C(=O)c2sc(Nc3ccccc3)nc2N)cc1OC | -10 | -4 | i | 8 | 3 | 9.2* | -20 | 38*
CCN1C(=O)[C@H]2[C@@H](c3ccc(C)cc3)N3C(=O)N(c4cccc(Cl)c4)C(=O)[C@@]3(CC)[C@H]2C1=O | . | 8 | i | . | 0 | 8.2* | 9 | 7.9*
Cc1ccc2nc(-c3ccc(NC(=O)CSCC(=O)O)cc3)sc2c1 | -30 | -2 | i | -5 | 2 | 4 | . | .
CCC(CC)C(=O)N(C)c1c(C)nc2c(OCCOc3ccc(F)cc3)cccn12 | . | . | . | . | . | -4 | . | .
CCOC(=O)/C(=N\Nc1ccc(OC)cc1)c1csc(Nc2ccccc2)n1 | 3 | -4 | i | 18 | 0 | 11* | 38* | 25*
O=[N+]([O-])c1cc(S(=O)(=O)C(F)(F)F)ccc1Sc1nc2ccccc2s1 | -15 | -12 | i | . | 12 | 13* | -7 | 38*
O=C(COC(=O)COc1cccc(C(F)(F)F)c1)NC(=O)NC1CCCCC1 | . | -3 | i | . | 6 | 2 | . | .
COc1ccc(-c2nnc3sc(C4CCCCC4)nn23)cc1OC | -17 | 2 | i | 14 | 2 | 8.8* | 10 | 11*
CC1(C(=O)Nc2ccc3c(c2)OCCO3)CCN1C(=O)c1ccco1 (centres undefined) | . | . | . | . | . | 0 | . | .
O=C(c1ccc(C23CC4CC(CC(C4)C2)C3)o1)N1CCOCC1 | 10 | -8 | i | -2 | 4 | 9.7* | 34* | 22*
Cc1cccc(NC(=O)NC2CCCCCCC2)c1 | -6 | . | i | -5 | . | 7.6* | 102* | 36*
Cc1ccc(-c2nn3c(C)nnc3s2)cc1NC(=O)c1cccs1 | 5 | -2 | i | 11 | 6 | -2 | . | .
OC[C@@H]1CN(Cc2ccc3c(c2)OCO3)C[C@H](n2cnc3c(N4CCN(c5ccccc5)CC4)ncnc32)O1 | . | . | . | . | . | 0 | . | .
N#Cc1c(N)nc(SCc2ccncc2)c(C#N)c1-c1cccs1 | 4 | -5 | i | 12 | 1 | 9.9* | -8 | 6
COc1ccc(Nc2ncc(C(=O)O)c3ccccc23)cc1 | -18 | 0 | i | 5 | 2 | 0 | . | .
Cc1ccc(C2=NN(CC(=O)O)C(=O)CC2)cc1 | -9 | 1 | i | . | 4 | 2 | . | .
CC(=O)c1c(C)[nH]c(C(=O)OCc2cccc(C)c2)c1C | -28 | 12 | i | 10 | -7 | 3 | . | .
CN(C)C(=S)N=c1ssc(=S)n1Cc1cccnc1 | . | . | . | . | . | 12* | 1 | 12*
